In article PMC7668563 (International journal of molecular biology (Edmond, Okla.), 2020):
Like-named read-outs stand apart in the source and are kept apart here.

How the values were obtained:
[1] = system: human breast adenocarcinoma cell line, MCF-7; assay: MTT cell viability assay on MCF-7, 72 h exposure; type: cell-based; conditions: read-out: IC50 (±SD), MCF-7, MCF-7, 72 h of exposure
Procedure, shortened: (§1)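 HT-29 was grown in McCoy's 5A with 10% FBS. MCF-7 was grown in MEM with 10% FBS and 0.01 mg/mL insulin. Both were kept at 37°C, 5% CO2, trypsinized at 70–80% confluency and seeded at 1.5×10^4 cells/well for 24 h. Cells were then exposed for 72 h to test compound in 5% DMSO/95% medium, with DMSO-medium controls. MTT was added as a 2.67 mg/mL solution for 2 h. Formazan was dissolved in 10% Triton X-100/isopropanol and read at A570 minus A620. IC50 came from a sigmoidal fit of viability vs log concentration, eight replicas, triplicate, ±SD.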

[2] = system: human colorectal adenocarcinoma cell line, HT-29; assay: MTT cell viability assay on HT-29, 72 h exposure; type: cell-based; conditions: read-out: IC50 (±SD), HT-29, HT-29, 72 h of exposure
Procedure, shortened: as §1

[3] = target: T1, apo-human transferrin (apo-hTf) (Homo sapiens, UniProt P02787); assay: UV-Vis absorbance titration of apo-hTf; type: binding
T1 sequence (P02787 20-698): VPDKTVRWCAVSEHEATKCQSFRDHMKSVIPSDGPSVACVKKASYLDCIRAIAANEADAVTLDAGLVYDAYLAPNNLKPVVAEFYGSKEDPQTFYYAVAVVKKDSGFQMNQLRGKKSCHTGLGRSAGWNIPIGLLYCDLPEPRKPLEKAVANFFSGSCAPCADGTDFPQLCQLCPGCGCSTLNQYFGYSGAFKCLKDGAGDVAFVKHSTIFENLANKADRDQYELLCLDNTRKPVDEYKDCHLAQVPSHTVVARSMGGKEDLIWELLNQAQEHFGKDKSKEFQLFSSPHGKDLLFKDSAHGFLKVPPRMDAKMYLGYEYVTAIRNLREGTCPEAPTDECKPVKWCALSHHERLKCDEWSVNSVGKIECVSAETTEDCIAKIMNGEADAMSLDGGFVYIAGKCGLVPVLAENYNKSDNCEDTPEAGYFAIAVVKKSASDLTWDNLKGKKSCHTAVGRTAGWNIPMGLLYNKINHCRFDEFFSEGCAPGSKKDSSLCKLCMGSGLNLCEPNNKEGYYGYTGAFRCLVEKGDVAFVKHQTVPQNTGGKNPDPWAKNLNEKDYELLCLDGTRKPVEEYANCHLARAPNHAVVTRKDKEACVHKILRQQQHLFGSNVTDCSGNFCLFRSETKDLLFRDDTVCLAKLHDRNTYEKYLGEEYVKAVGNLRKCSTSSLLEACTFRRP

[4] = target: T1, apo-human transferrin (apo-hTf); assay: Fluorescence quenching of apo-hTf; type: binding; conditions: for biomolecular quenching rate constant kq: kq=Ksv/τ0; for Stern-Volmer quenching constant Ksv / number of binding sites n: pH 7.4; for quenching association constant Ka: pH 7.4, modified Stern-Volmer
Procedure, shortened: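 Intrinsic fluorescence of apo-hTf in Tris-HCl pH 7.4 was titrated with test compound (Tris-HCl/2% DMSO). Conditions: excitation 280 nm, emission 290–500 nm, slits 10/5 nm, 1.0 cm quartz cell, at 296, 303, 310 and 317 K, triplicate titrations. Intensities were corrected for inner filter effect using absorbances at excitation and emission wavelengths. Ksv came from Stern-Volmer plots of F0/F vs [Q]; kq = Ksv/τ0 (τ0 ~1.0×10−8); Ka and n came from the modified Stern-Volmer equation.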

[5] = target: T1, apo-human transferrin (apo-hTf); assay: Thermodynamic parameters of apo-hTf complex formation; type: binding
Procedure, shortened: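 Ksv values were obtained from apo-hTf fluorescence quenching at pH 7.4 at 296, 303, 310 and 317 K. ΔH°, ΔS° and ΔG° were derived from linear regression of ln(Ksv) vs 1/T (Van't Hoff equation).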

[6] = target: T1, apo-human transferrin (apo-hTf); assay: Fluorescence resonance energy transfer; type: binding
Procedure, shortened: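 Emission spectrum of 1.0×10−5 mol L−1 apo-hTf and absorption spectrum of 1.0×10−5 mol L−1 test compound were recorded in 20 mM Tris-HCl pH 7.4 at room temperature, 260–450 nm, and their spectral overlap determined. E was calculated from apo-hTf fluorescence without and with equimolar test compound. R0 and donor–acceptor distance r came from Förster equations.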

[7] = target: T1, apo-human transferrin (apo-hTf); assay: Far-UV circular dichroism titration of apo-hTf, secondary structure content
Procedure, shortened: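 Apo-hTf (4.0×10−7 mol L−1) in 2 mM Tris-HCl pH 7.4 was titrated with a 1.0×10−3 mol L−1 stock of test compound in Tris-HCl/2% DMSO, to final 0–2.4×10−6 mol L−1. Far-UV CD was recorded from 190–250 nm under nitrogen in a 1.0 cm cell: six scans at 100 nm/min. Baseline was buffer ± DMSO at room temperature. α-Helix was derived from MRE at 208 nm; β-sheet and random coil by the CD-RRG method.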

[8] = target: T1, apo-human transferrin (apo-hTf); conditions: cited from earlier work; for Ka: Cp2VCl2 bound to apo-hTf
[9] = apo-hTf:Cp2VCl2 complex, ref Zhang et al. 64

Structure (SMILES): [Cl-].[Cl-].[V+4].c1cc[cH-]c1.c1cc[cH-]c1 [Cp2VCl2]
- IC50 [1]: 50 µM
- IC50 [2]: 33 µM
- Ka at 280 nm ([3]; absorbance at 280 nm): 3240 M⁻¹
- Ka at 361 nm ([3]; absorbance at 361 nm): 2670 M⁻¹
- Association constants, Ka, 280 nm ([3]; absorbance of apo-hTf at 280 nm, pH 7.4): 3.24 10^3 M^−1
- Association constants, Ka, 361 nm ([3]; absorbance of apo-hTf at 361 nm, pH 7.4): 2.67 10^3 M^−1
- biomolecular quenching rate constant kq ([4]; 296 K): 3.564e+12 M⁻¹ s⁻¹
- Stern-Volmer quenching constant Ksv ([4]; 296 K): 35640 M⁻¹
- number of binding sites n ([4]; 296 K): 1.23
- quenching association constant Ka ([4]; 296 K): 444400 M⁻¹
- biomolecular quenching rate constant kq ([4]; 303 K): 4.085e+12 M⁻¹ s⁻¹
- Stern-Volmer quenching constant Ksv ([4]; 303 K): 40850 M⁻¹
- number of binding sites n ([4]; 303 K): 1.2
- quenching association constant Ka ([4]; 303 K): 337500 M⁻¹
- biomolecular quenching rate constant kq ([4]; 310 K): 4.26e+12 M⁻¹ s⁻¹
- Stern-Volmer quenching constant Ksv ([4]; 310 K): 42600 M⁻¹
- number of binding sites n ([4]; 310 K): 1.16
- quenching association constant Ka ([4]; 310 K): 240500 M⁻¹
- biomolecular quenching rate constant kq ([4]; 317 K): 4.936e+12 M⁻¹ s⁻¹
- Stern-Volmer quenching constant Ksv ([4]; 317 K): 49360 M⁻¹
- number of binding sites n ([4]; 317 K): 1.11
- quenching association constant Ka ([4]; 317 K): 159800 M⁻¹
- ∆G° ([5]; 296 K): -6.169 kcal/mol
- ∆G° ([5]; 303 K): -6.379 kcal/mol
- ∆G° ([5]; 310 K): -6.587 kcal/mol
- ∆G° ([5]; 317 K): -6.797 kcal/mol
- ∆H° ([5]; pH 7.4, from Ksv at 296-317 K): 2.713 kcal/mol
- ∆S° ([5]; pH 7.4, from Ksv at 296-317 K): 125.52 J/mol K
- Förster critical energy transfer distance R0 ([6]; k^2=2/3, n=1.336, ØD=0.118): 1.78 nm
- binding distance r (donor-acceptor) ([6]; k^2=2/3, n=1.336, ØD=0.118): 2.08 nm
- efficiency of energy transfer E ([6]; room temperature, 1.0×10^−5 mol L^−1 each): 0.281
- other secondary structure content of apo-hTf ([7]; compound concentration 0.4 (M)): 20%
- random coil content of apo-hTf ([7]; compound concentration 0.4 (M)): 33.7%
- α-helix content of apo-hTf ([7]; compound concentration 0.4 (M)): 28.4%
- β-sheet content of apo-hTf ([7]; compound concentration 0.4 (M)): 17.9%
- other secondary structure content of apo-hTf ([7]; compound concentration 0.8 (M)): 20.1%
- random coil content of apo-hTf ([7]; compound concentration 0.8 (M)): 33.9%
- α-helix content of apo-hTf ([7]; compound concentration 0.8 (M)): 27.9%
- β-sheet content of apo-hTf ([7]; compound concentration 0.8 (M)): 18.1%
- other secondary structure content of apo-hTf ([7]; compound concentration 1.2 (M)): 20.4%
- random coil content of apo-hTf ([7]; compound concentration 1.2 (M)): 34.1%
- α-helix content of apo-hTf ([7]; compound concentration 1.2 (M)): 27.2%
- β-sheet content of apo-hTf ([7]; compound concentration 1.2 (M)): 18.3%
- other secondary structure content of apo-hTf ([7]; compound concentration 1.6 (M)): 20.7%
- random coil content of apo-hTf ([7]; compound concentration 1.6 (M)): 34.3%
- α-helix content of apo-hTf ([7]; compound concentration 1.6 (M)): 26.5%
- β-sheet content of apo-hTf ([7]; compound concentration 1.6 (M)): 18.5%
- other secondary structure content of apo-hTf ([7]; compound concentration 2 (M)): 20.8%
- random coil content of apo-hTf ([7]; compound concentration 2 (M)): 34.5%
- α-helix content of apo-hTf ([7]; compound concentration 2 (M)): 25.8%
- β-sheet content of apo-hTf ([7]; compound concentration 2 (M)): 18.9%
- other secondary structure content of apo-hTf ([7]; compound concentration 2.4 (M)): 21.1%
- random coil content of apo-hTf ([7]; compound concentration 2.4 (M)): 34.6%
- α-helix content of apo-hTf ([7]; compound concentration 2.4 (M)): 25.1%
- β-sheet content of apo-hTf ([7]; compound concentration 2.4 (M)): 19.2%
- Ka ([8]; ref Du et al. 63): 137000 M⁻¹
- Ka ([8]; ref Zhang et al. 64): 32800 M⁻¹
- Ksv [8, 9]: 30400 M⁻¹
- kq [8, 9]: 3.04e+12 M⁻¹ s⁻¹
